Measurements taken from ChEMBL document CHEMBL1140577, “Anticancer and anti-inflammatory activities of 1,8-naphthyridine-3-carboxamide derivatives” (Bioorg Med Chem Lett, 2007).
Calls of active or inactive are those of the source. No cut-off for these calls is given here.

Assays:
[1] = system: A549; test: Cytotoxicity against human A549 cells after 72 hrs by MTT assay; assay type: functional, cell-based; conditions: A549, 72 h
Summary of the method: (§1)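 5000–10,000 cells seeded per well and exposed for 72 h in a CO₂ incubator to five concentrations, the highest 10 µM (top soluble). MTT (125 µg) added for 3 h, then lysed with 10% SDS–0.01 N HCl for 1 h. Absorbance read at 540 nm. % cytotoxicity = (1 − (treated−blank)/control)×100.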

[2] = system: KB; test: Cytotoxicity against human KB cells after 72 hrs by MTT assay; assay type: functional, cell-based; summary of the method: as §1
[3] = system: Dendritic cell; test: Myeloprotective activity assessed as stimulation of MIP1 secretion in mouse dendritic cells after 24 hrs by ELISA relative to basal level; assay type: functional, cell-based
Summary of the method: (§2)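 Murine bone-marrow-derived dendritic cells, not LPS-stimulated, incubated with compounds at 0.1 and 1 µg/ml for 24 h. MIP-1α, CCL22 and TNF-α in culture supernatants measured by ELISA. % change = (B−A)/A×100 against untreated DCs.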

[4] = system: Dendritic cell; test: Myeloprotective activity assessed as inhibition of CCL22 secretion in mouse dendritic cells after 24 hrs by ELISA; assay type: functional, cell-based; summary of the method: as §2
[5] = system: SW-620; test: Cytotoxicity against human SW620 cells after 72 hrs by MTT assay; assay type: functional, cell-based; conditions: SW-620, 72 h; summary of the method: as §1
[6] = system: NIH3T3 (Mus musculus); test: Cytotoxicity against mouse NIH3T3 cells after 72 hrs by MTT assay; conditions: NIH3T3, 72 h
[7] = system: K562; test: Cytotoxicity against human K562 cells after 72 hrs by MTT assay; assay type: functional, cell-based; conditions: K562, 72 h; summary of the method: as §1
[8] = Cytotoxicity against human MIA PaCa cells after 72 hrs by MTT assay; assay type: functional, cell-based; summary of the method: as §1
[9] = system: Dendritic cell; test: Myeloprotective activity assessed as inhibition of TNFalpha secretion in mouse dendritic cells after 24 hrs by ELISA relative to basal level; assay type: functional, cell-based; summary of the method: as §2
[10] = system: PA-1; test: Cytotoxicity against human PA1 cells after 72 hrs by MTT assay; assay type: functional, cell-based; conditions: PA-1, 72 h; summary of the method: as §1
[11] = system: HBL-100; test: Cytotoxicity against human HBL100 cells after 72 hrs by MTT assay; assay type: functional, cell-based; conditions: HBL-100, 72 h; summary of the method: as §1
[12] = system: DU-145; test: Cytotoxicity against human DU145 cells after 72 hrs by MTT assay; assay type: functional, cell-based; conditions: DU-145, 72 h; summary of the method: as §1
[13] = Antiinflammatory activity assessed as inhibition of IL1-beta secretion in LPS-induced C57BL/6 mouse dendritic cells after 24 hrs by ELISA; assay type: functional, Dendritic cell
Summary of the method: (§3)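 DCs grown from femoral bone marrow of 8–12-week-old C57BL/6 mice in RPMI-1640 with 10% FBS and rmGM-CSF (20 ng/ml), 37 °C, 5% CO₂. Immature DCs stimulated with LPS (100 ng/ml) and exposed to compounds (0.001–10 µg/ml range) for 24 h. Cytokine in supernatant quantified by ELISA. % change = (B−A)/A×100, where A is LPS-stimulated DCs without compound.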

[14] = system: Dendritic cell; test: Antiinflammatory activity assessed as inhibition of IP-10 secretion in LPS-induced C57BL/6 mouse dendritic cells after 24 hrs by ELISA; assay type: functional, cell-based; summary of the method: as §3
[15] = Antiinflammatory activity assessed as inhibition of TNFalpha secretion in LPS-induced C57BL/6 mouse dendritic cells at 1 ug/mL after 24 hrs by ELISA; assay type: functional; conditions: C57BL/6, Dendritic cell; summary of the method: as §3

| Compound | IC50 [1] [µM] | IC50 [2] [µM] | Activity [3] | Activity [4] | IC50 [5] [µM] | IC50 [6] [µM] | IC50 [7] [µM] | IC50 [8] [µM] | Activity [9] | IC50 [10] [µM] | IC50 [11] [µM] | IC50 [12] [µM] | Inhibition [13] [%] | Activity [14] | inhibition at 1 µg/mL [15] [%] |
| --- | --- | --- | --- | --- | --- | --- | --- | --- | --- | --- | --- | --- | --- | --- | --- |
| C#CCn1cc(C(=O)NCCCOC(=O)[C@H](C)NC(=O)OC(C)(C)C)c(=O)c2ccc(Cl)nc21 | > 10 | > 10 | Active | Active | > 10 | 9.2 | > 10 | > 10 | Active | > 10 | 5.4 | > 10 | – | – | – |
| C#CCn1cc(C(=O)N[C@@H](C)CCOC(=O)[C@H]2CCCN2C(=O)OC(C)(C)C)c(=O)c2ccc(Cl)nc21 | > 10 | 6.6 | – | – | 3.3 | > 10 | > 10 | > 10 | – | 5.2 | 8.4 | > 10 | – | – | – |
| C#CCn1cc(C(=O)NCCCOC(=O)[C@H]2OC(C)(C)N(C(=O)OC(C)(C)C)[C@@H]2c2ccccc2)c(=O)c2cccnc21 | – | – | – | – | – | – | – | – | – | – | – | – | >50 | – | – |
| C#CCn1cc(C(=O)NCCCOC(=O)[C@H]2CCCN2C(=O)OC(C)(C)C)c(=O)c2ccc(C)nc21 | > 10 | 3.7 | – | – | > 10 | > 10 | > 10 | > 10 | – | > 10 | > 10 | > 10 | – | – | – |
| C#CCn1cc(C(=O)NCCCOC(=O)CNC(=O)OC(C)(C)C)c(=O)c2ccc(Cl)nc21 | – | – | Active | Active | – | – | – | – | Active | – | – | – | – | Active | > 50 |
| C#CCn1cc(C(=O)NCCCOC(=O)[C@@H](O)[C@@H](N)c2ccccc2)c(=O)c2ccc(Cl)nc21 | – | – | – | – | – | – | – | – | – | – | – | – | >50 | – | – |
| C#CCn1cc(C(=O)NCCCOC(=O)[C@@H](O)[C@@H](NC(=O)OC(C)(C)C)c2ccccc2)c(=O)c2ccc(Cl)nc21 | > 10 | > 10 | – | – | 3 | 7.84 | > 10 | > 10 | – | > 10 | > 10 | > 10 | – | Active | > 50 |
| C#CCn1cc(C(=O)N[C@@H](C)CCOC(=O)[C@H](C)NC(=O)OC(C)(C)C)c(=O)c2ccc(Cl)nc21 | > 10 | 8.3 | – | – | > 10 | > 10 | > 10 | > 10 | – | 4.9 | > 10 | > 10 | – | – | – |
| C#CCn1cc(C(=O)NCCCOC(=O)CNC(=O)OC(C)(C)C)c(=O)c2cccnc21 | > 10 | 7 | – | – | > 10 | > 10 | > 10 | > 10 | – | 9 | > 10 | > 10 | – | – | – |
| C#CCn1cc(C(=O)NCCCOC(=O)[C@H]2CCCN2C(=O)OC(C)(C)C)c(=O)c2ccc(Cl)nc21 | > 10 | > 10 | Active | Active | > 10 | 8.4 | > 10 | 7.6 | Active | > 10 | 3.7 | > 10 | – | Active | > 50 |
| C#CCn1cc(C(=O)NCCCOC(=O)[C@H]2OC(C)(C)N(C(=O)OC(C)(C)C)[C@@H]2c2ccccc2)c(=O)c2ccc(Cl)nc21 | > 10 | > 10 | – | – | 3.96 | > 10 | > 10 | > 10 | – | 6 | 1.37 | > 10 | >50 | – | > 50 |
